Measurements as given in ChEMBL document CHEMBL1121744, “Synthesis and antihypertensive activity of a series of 8-substituted 1-oxa-3,8-diazaspiro[4.5]decan-2-ones” (J Med Chem, 1981).
Activity calls are given as the source filed them. The calls are words filed in the database; no cut-off is given here.

How the values were obtained:
Canis familiaris [1] = experiment: Percent inhibition of the pressor responses to 1 ug/kg iv Epinephrine in pentobarbital-anesthetized dogs for a dose of 10 mg/kg; assay type: functional; conditions: Canis lupus familiaris
Outline: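 Dogs anesthetized with sodium pentobarbital 35 mg/kg iv; femoral artery cannulated for blood pressure, femoral vein for dosing. Epinephrine 1 μg/kg iv given at about 10-min intervals before and after increasing test doses. Test doses given iv at 90-min intervals. Result is per cent inhibition of the pressor response.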

Rattus norvegicus [2] = experiment: The antihypertensive activity as percentage fall in systolic blood pressure in spontaneously hypertensive rats after a period of 4 hr for a dose of 50 mg/kg po
Canis familiaris [3] = experiment: Change in mean arterial pressure in anesthetized dogs for a dose of 0.316 mg/kg; assay type: functional, Canis lupus familiaris, Artery
Outline: (§1)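 Dogs anesthetized with sodium pentobarbital (35 mg/kg iv), femoral artery cannulated for pressure, ECG-triggered heart rate, femoral vein for dosing. Rising iv doses were given 90 min apart, and each dose is the full dose, not cumulative. Value is the maximal mean arterial pressure change 10–15 min after each dose, two dogs per compound, ±3 mmHg. Saline served as control.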

Canis familiaris [4] = experiment: Change in mean arterial pressure in anesthetized dogs for a dose of 0.01 mg/kg; assay type: functional, Canis lupus familiaris, Artery; outline: as §1
Rattus norvegicus [5] = experiment: The antihypertensive activity as percentage fall in systolic blood pressure in spontaneously hypertensive rats after a period of 4 hr for a dose of 25 mg/kg po; NS=Not significant; assay type: functional, organism-based; set-up: dose 25 mg/kg; conditions: Artery
Outline: (§2)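 Male Okamoto-Aoki SHR, trained, in groups of four matched for mean systolic pressure; one group per run received water vehicle. Oral dosing in water (0.1 mL per 10 g) on two consecutive mornings. After the day-2 dose, rats were restrained at 30.0 ± 1.0 °C. Systolic pressure was read by tail cuff (inflated to 300 mmHg, first pulse) at 1–4 h. % fall is versus the untreated control group, by 1-tail t test (p ≤ 0.05).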

Rattus norvegicus [6] = experiment: The antihypertensive activity as percentage fall in systolic blood pressure in spontaneously hypertensive rats after a period of 1 hr for a dose of 25 mg/kg po; assay type: functional, Artery; outline: as §2
Rattus norvegicus [7] = experiment: The antihypertensive activity as percentage fall in systolic blood pressure in spontaneously hypertensive rats after a period of 2 hr for a dose of 25 mg/kg po; NS=Not significant; assay type: functional, organism-based; set-up: dose 25 mg/kg; conditions: Artery; outline: as §2

O=C1NCC2(CCN(CCc3c[nH]c4ccccc34)CC2)O1
inhibition in vivo at 10 mg/kg (Canis familiaris [1]): 97%
Decrease in blood pressure (Rattus norvegicus [2]): 11%

CN1CC2(CCN(CC(O)C3COc4ccccc4O3)CC2)OC1=O (configuration not stated)
MAP (Canis familiaris [3]): 0 mmHg
MAP (Canis familiaris [4]): 4 mmHg
Decrease in blood pressure (Rattus norvegicus [5]): inactive
Decrease in blood pressure (Rattus norvegicus [6]): 27%
Decrease in blood pressure (Rattus norvegicus [7]): inactive
